ChEMBL document CHEMBL4257496, “Discovery and biological evaluation of N5-substituted 6,7-dioxo-6,7-dihydropteridine derivatives as potent Bruton's tyrosine kinase inhibitors” (Medchemcomm, 2018)
Active and inactive are the calls of the source. The rule behind the calls is not given here.

Experiments:
[1] = biological target: T1, Tyrosine-protein kinase BTK (Homo sapiens, UniProt Q06187); experiment: Inhibition of recombinant human full-length N-terminal His6-tagged BTK expressed in baculovirus infected Sf21insect cells using poly (4:1 Glu, Tyr) as substrate measured after 1 hr by ELISA
T1 sequence (Q06187 whole entry): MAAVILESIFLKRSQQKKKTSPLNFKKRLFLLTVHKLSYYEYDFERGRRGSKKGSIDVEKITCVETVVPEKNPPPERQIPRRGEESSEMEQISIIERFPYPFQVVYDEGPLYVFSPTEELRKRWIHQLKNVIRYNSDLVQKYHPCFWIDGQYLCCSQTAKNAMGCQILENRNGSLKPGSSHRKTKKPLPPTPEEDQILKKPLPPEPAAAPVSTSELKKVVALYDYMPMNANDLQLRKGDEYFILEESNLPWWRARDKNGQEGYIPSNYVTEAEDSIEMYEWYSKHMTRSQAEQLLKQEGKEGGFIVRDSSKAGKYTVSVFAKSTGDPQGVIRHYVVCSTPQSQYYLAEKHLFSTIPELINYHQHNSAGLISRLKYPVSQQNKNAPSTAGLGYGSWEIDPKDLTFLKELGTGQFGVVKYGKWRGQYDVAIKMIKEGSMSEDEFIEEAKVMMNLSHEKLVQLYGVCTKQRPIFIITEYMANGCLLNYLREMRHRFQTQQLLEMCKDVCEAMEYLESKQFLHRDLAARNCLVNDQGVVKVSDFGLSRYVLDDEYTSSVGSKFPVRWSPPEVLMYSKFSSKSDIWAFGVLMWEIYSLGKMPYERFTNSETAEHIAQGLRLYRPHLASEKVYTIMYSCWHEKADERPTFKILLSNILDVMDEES

[2] = biological target: T1, Tyrosine-protein kinase BTK; experiment: Inhibition of anti-IgM-induced BTK phosphorylation at Y223 residue in human Ramos cells at 5 nM preincubated for 1.5 hrs followed by anti-IgM stimulation and measured after 15 mins by Western blot analysis
[3] = biological target: T2, Tyrosine-protein kinase ITK/TSK (Homo sapiens) (UniProt Q08881); experiment: Inhibition of ITK (unknown origin) at 100 nM using poly (4:1 Glu, Tyr) as substrate measured after 1 hr by ELISA relative to control
T2 sequence (whole entry): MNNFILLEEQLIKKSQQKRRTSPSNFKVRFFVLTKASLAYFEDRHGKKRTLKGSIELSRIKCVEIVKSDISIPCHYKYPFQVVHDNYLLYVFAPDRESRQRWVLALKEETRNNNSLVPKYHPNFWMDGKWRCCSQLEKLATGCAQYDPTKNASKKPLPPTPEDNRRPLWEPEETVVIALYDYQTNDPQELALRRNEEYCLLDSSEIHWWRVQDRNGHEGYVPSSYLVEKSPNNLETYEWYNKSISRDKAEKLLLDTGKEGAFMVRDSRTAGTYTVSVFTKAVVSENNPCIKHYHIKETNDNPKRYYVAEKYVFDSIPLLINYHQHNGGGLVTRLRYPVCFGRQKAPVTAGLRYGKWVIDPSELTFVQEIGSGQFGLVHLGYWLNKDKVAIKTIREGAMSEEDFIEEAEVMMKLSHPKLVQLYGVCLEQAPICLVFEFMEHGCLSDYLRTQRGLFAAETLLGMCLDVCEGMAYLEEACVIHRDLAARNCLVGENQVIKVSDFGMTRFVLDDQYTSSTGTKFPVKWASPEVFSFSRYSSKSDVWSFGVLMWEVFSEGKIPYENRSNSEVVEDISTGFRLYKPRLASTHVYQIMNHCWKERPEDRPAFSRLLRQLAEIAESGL
How it was run: (§1)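 ELISA kinase assay. Poly(Glu,Tyr)4:1 substrate was precoated at 20 μg mL–1. Active kinase was incubated with compound in 50 mM HEPES pH 7.4, 20 mM MgCl2, 0.1 mM MnCl2, 0.2 mM Na3VO4, 1 mM DTT and 5 μM ATP at 37 °C for 1 h. Phosphotyrosine was detected with anti-phosphotyrosine PY99 and an HRP secondary antibody, developed with OPD, and absorbance was read at 492 nm.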

[4] = biological target: Receptor tyrosine-protein kinase erbB-4 (Homo sapiens) (UniProt Q15303); experiment: Inhibition of ErbB4 (unknown origin) at 100 nM using poly (4:1 Glu, Tyr) as substrate measured after 1 hr by ELISA; how it was run: as §1
Chain of Receptor tyrosine-protein kinase erbB-4 (Homo sapiens) (Q15303 whole entry): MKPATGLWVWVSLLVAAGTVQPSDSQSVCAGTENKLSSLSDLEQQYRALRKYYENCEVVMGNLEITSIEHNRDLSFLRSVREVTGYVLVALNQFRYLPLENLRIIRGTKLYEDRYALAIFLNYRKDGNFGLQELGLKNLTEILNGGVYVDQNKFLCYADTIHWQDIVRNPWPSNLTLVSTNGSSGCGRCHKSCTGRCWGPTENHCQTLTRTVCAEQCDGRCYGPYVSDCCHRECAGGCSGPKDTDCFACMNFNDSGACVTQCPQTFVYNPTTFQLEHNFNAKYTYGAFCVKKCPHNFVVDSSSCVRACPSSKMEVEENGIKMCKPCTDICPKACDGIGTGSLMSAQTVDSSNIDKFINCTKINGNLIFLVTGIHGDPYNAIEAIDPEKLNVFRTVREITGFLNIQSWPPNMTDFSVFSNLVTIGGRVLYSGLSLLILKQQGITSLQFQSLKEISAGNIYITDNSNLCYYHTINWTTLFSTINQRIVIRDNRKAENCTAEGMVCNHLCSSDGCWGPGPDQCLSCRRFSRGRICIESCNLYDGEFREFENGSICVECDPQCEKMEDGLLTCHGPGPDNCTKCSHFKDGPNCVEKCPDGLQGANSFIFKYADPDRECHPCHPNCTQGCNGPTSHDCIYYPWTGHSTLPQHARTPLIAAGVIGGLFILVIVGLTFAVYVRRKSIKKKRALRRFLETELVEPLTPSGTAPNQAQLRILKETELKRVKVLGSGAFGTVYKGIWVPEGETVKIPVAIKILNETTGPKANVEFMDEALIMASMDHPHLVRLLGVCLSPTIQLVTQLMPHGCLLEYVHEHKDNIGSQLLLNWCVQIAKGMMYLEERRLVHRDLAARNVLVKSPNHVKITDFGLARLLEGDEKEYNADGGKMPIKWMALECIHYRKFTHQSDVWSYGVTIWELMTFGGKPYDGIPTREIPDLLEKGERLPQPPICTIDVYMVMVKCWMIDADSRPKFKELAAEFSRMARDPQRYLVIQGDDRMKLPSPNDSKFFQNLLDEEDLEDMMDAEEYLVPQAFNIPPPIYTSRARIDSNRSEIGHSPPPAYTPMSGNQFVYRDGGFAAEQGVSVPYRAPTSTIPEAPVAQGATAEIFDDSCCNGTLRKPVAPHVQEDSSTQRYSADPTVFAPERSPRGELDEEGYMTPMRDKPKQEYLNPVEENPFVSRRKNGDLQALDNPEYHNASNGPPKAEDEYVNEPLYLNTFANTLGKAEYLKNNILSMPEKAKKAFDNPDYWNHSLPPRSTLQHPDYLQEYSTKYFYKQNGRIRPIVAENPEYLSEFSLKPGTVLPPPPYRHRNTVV

[5] = biological target: T1, Tyrosine-protein kinase BTK; experiment: Inhibition of anti-IgM-stimulated BTK activation in human Ramos cells assessed as reduction in PLCgamma2 phosphorylation at Y759 residue at 5 nM preincubated for 1.5 hrs followed by anti-IgM stimulation and measured after 15 mins by Western blot analysis; type: cell-based
How it was run: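 Ramos cells were serum-starved 2 h and treated with compound for 1.5 h. They were then stimulated with anti-IgM (2.5 μg mL–1) for 15 min. Cells were lysed by boiling 30 min in Tris-HCl pH 6.8/DTT/SDS buffer and analysed by western blot. Blots were probed for BTK, p-BTK (Tyr223), PLCγ2 and p-PLCγ2, with β-actin or α-tubulin as loading controls.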

[6] = biological target: Proto-oncogene tyrosine-protein kinase receptor Ret (Homo sapiens) (UniProt P07949); experiment: Inhibition of RET (unknown origin) at 100 nM using poly (4:1 Glu, Tyr) as substrate measured after 1 hr by ELISA relative to control; how it was run: as §1
[7] = tested on: Ramos; experiment: Antiproliferative activity against human Ramos cells after 72 hrs by MTT assay; type: functional, cell-based
How it was run: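 Ramos Burkitt's lymphoma cells (RPMI-1640 with 10% FBS, 37 °C, 5% CO2) were seeded and grown 2 h, then exposed to a range of concentrations in PBS, each in triplicate, for 72 h. MTT was added for 4 h at 37 °C, followed by SDS lysis buffer, and absorbance was read at 570 nm. Inhibition rate = [1 – (A treated/A control)] × 100%. Values are means ± SD of at least two independent determinations.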

[8] = biological target: Epidermal growth factor receptor (Homo sapiens) (UniProt P00533); experiment: Inhibition of EGFR (unknown origin) at 100 nM using poly (4:1 Glu, Tyr) as substrate measured after 1 hr by ELISA; how it was run: as §1
Chain of Epidermal growth factor receptor (Homo sapiens) (P00533 whole entry): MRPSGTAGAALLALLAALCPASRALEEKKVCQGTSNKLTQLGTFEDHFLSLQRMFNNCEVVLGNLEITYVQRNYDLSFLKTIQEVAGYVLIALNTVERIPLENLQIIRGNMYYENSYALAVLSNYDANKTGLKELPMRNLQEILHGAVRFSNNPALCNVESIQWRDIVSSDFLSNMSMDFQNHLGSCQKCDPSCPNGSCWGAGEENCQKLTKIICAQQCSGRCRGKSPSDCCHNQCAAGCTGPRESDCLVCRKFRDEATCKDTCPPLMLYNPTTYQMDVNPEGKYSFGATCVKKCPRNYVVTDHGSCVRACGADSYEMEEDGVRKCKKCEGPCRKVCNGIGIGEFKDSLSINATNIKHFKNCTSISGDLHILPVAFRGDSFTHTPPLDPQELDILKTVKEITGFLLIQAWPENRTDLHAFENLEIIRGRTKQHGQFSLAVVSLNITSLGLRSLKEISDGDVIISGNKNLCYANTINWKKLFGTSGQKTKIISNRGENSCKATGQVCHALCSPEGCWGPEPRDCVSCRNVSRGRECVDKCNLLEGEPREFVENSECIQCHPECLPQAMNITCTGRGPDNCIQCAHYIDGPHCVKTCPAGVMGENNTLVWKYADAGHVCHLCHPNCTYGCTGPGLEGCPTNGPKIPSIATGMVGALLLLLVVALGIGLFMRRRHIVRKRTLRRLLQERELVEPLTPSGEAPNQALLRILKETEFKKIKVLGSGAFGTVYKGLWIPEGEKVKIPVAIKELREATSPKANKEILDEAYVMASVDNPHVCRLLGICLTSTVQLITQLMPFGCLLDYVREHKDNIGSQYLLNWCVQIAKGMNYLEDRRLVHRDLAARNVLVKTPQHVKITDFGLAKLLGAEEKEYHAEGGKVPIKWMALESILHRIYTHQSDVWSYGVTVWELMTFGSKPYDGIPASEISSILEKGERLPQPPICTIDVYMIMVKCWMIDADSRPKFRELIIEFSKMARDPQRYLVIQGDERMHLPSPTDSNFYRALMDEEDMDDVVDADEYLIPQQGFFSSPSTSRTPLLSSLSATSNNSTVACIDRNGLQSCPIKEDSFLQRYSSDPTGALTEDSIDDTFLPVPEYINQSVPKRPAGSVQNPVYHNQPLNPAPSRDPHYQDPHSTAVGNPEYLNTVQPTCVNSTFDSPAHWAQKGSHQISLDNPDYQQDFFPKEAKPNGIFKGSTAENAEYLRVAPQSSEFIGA

[9] = biological target: Receptor tyrosine-protein kinase erbB-2 (Homo sapiens) (UniProt P04626); experiment: Inhibition of ErbB2 (unknown origin) at 100 nM using poly (4:1 Glu, Tyr) as substrate measured after 1 hr by ELISA relative to control; how it was run: as §1
Chain of Receptor tyrosine-protein kinase erbB-2 (Homo sapiens) (P04626 whole entry): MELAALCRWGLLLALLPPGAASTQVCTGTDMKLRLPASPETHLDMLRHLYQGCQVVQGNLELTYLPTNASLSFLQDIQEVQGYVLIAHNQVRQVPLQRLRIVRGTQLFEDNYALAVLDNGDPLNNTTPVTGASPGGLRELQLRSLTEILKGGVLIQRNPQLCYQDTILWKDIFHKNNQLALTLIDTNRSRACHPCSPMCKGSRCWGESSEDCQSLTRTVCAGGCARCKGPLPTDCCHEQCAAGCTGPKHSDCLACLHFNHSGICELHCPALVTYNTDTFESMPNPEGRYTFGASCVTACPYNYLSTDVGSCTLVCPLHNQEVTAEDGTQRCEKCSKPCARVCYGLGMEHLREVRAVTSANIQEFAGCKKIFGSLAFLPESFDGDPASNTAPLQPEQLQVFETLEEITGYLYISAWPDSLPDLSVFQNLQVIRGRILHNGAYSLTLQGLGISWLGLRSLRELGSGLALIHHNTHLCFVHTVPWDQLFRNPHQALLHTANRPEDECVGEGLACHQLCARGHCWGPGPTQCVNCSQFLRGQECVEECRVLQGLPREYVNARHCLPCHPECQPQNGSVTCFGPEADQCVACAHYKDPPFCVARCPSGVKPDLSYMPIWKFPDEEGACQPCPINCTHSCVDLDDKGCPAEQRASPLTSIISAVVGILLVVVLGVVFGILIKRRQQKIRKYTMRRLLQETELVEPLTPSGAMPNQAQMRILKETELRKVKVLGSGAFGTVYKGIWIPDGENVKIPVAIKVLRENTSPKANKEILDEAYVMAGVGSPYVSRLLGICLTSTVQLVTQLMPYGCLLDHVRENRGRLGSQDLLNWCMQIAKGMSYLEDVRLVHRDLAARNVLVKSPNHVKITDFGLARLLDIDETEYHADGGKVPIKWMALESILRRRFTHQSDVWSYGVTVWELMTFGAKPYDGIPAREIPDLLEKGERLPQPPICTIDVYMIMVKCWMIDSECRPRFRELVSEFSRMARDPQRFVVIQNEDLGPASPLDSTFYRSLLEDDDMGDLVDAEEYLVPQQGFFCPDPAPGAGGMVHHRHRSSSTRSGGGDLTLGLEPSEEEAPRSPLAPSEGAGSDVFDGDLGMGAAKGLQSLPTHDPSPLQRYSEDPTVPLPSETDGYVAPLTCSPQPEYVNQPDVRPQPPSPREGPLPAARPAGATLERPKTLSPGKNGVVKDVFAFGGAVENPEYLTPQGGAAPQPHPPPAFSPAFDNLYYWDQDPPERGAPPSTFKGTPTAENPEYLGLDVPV

[10] = species on record: Homo sapiens; experiment: Selectivity ratio of IC50 for EGFR (unknown origin) to IC50 for recombinant human full-length N-terminal His6-tagged BTK expressed in baculovirus infected Sf21insect cells

C=CC(=O)Nc1cccc(-n2c(=O)c(=O)n(C)c3cnc(Nc4ccc(N5CCN(C)CC5)cc4OC)nc32)c1
IC50 [1]: 237 nM

C=CC(=O)Nc1cccc(-n2c(=O)c(=O)n(CCC)c3cnc(Nc4ccc(N5CCN(C)CC5)cc4OC)nc32)c1
IC50 [1]: 21.8 nM

C=CC(=O)Nc1cccc(-n2c(=O)c(=O)n(C(C)C)c3cnc(Nc4ccc(OCCN(C)C)cc4OC)nc32)c1
IC50 [1]: 31.9 nM

C=CC(=O)Nc1cccc(-n2c(=O)c(=O)n(C(C)C)c3cnc(Nc4ccc(N5CCN(C)CC5)c(OC)c4)nc32)c1
inhibition [2]: Active
inhibition [3]: < 35%
inhibition [4]: Active
inhibition [5]: Active
inhibition [6]: > 70%
IC50 [7]: 10100 nM
inhibition [8]: Active
IC50 [1]: 2.4 nM
inhibition [9]: < 35%

C=CC(=O)Nc1cccc(-n2c(=O)c(=O)n(CC)c3cnc(Nc4ccc(N5CCN(C)CC5)cc4OC)nc32)c1
IC50 [1]: 17.2 nM

C=CC(=O)Nc1cccc(-n2c(=O)c(=O)[nH]c3cnc(Nc4ccc(N5CCN(C)CC5)cc4OC)nc32)c1
inhibition [2]: inactive
inhibition [5]: inactive
IC50 [7]: > 100000 nM
IC50 [1]: 5.4 nM

C=CC(=O)Nc1cccc(-n2c(=O)c(=O)n(C(C)C)c3cnc(Nc4ccc(N5CCC(N6CCN(C)CC6)CC5)cc4OC)nc32)c1
IC50 [1]: 12.8 nM

C=CC(=O)N1CCC[C@@H](n2nc(-c3ccc(Oc4ccccc4)cc3)c3c(N)ncnc32)C1 [IBRUTINIB]
IC50 [7]: 6180 nM

C=CC(=O)Nc1cccc(-n2c(=O)c(=O)n(C(C)C)c3cnc(Nc4ccc(N5CCN(C)CC5)c(C)c4)nc32)c1
inhibition [2]: Active
inhibition [3]: < 35%
inhibition [4]: Active
inhibition [5]: Active
inhibition [6]: > 70%
IC50 [7]: 9370 nM
inhibition [8]: Active
IC50 [1]: 1.9 nM
inhibition [9]: < 35%

C=CC(=O)Nc1cccc(-n2c(=O)c(=O)n(C(C)C)c3cnc(Nc4ccc(N(C)CCN(C)C)cc4OC)nc32)c1
IC50 [1]: 20.8 nM

C=CC(=O)Nc1cccc(-n2c(=O)c(=O)n(C(C)C)c3cnc(Nc4ccc(N5CCN(C)CC5)cc4OC)nc32)c1
Ratio IC50 [10]: 23
inhibition [3]: < 35%
inhibition [4]: Active
inhibition [8]: Active
IC50 [1]: 47.4 nM
inhibition [9]: < 35%
